Data set [1] is classed as in vivo, human. Put shortly: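 Five 2.5 mL catheter samples (three-draw-flush) taken on one of two random schedules, 5 min to 48-168 h post-infusion. Sodium-heparin plasma was separated within 6 h and frozen. LC-MS/MS, LLOQ 0.5 ng/mL. Noncompartmental: k_z from the last 3 points; AUC by linear trapezoid plus Clast/k_z; CL = dose/AUC∞; Vz = dose/(k_z·AUC∞). Episodes were compared by paired two-sided t-test on log-transformed differences.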

The test system of data set [2] is patients <17 years old. Nature of the data set: Vincristine target toxicity. The class given is in vivo, human. The note with it: greater than baseline; weekly for one month and monthly for 6 months from sampling. In short, it runs like this:
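Vincristine-treated patients in four age cohorts were graded for neuropathy by CTC v3 (before 10/1/10) or CTCAE 4.03. Assessed weekly for one month, then monthly for 6 months from PK sampling. Only new-onset events or grade increases over baseline after sampling counted. Incidence was related to PK parameters and demographics by univariate logistic regression, then backward-selection multivariate regression.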

For data set [3], the system named is patients <17 years old. Kind of data set: Actinomycin-D target toxicities. Type of data set: in vivo, human. The settings on record: during the study. Put shortly: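 Actinomycin-D given to patients in four age cohorts (<1, 1 to <3, 3 to <12, 12 to <17 years). Grade 3 ALT, AST, GGT elevation, sinusoidal obstructive syndrome, and grade 3 neutrophil or platelet decrease were reported weekly for 21 days after PK sampling. Only new-onset events or grade increases over baseline counted. Each toxicity was related to PK and demographics by univariate logistic regression, then backward-selection multivariate regression.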

Where [4] appears, read: patients (n = 17) with two episodes of sampling, ratio (95% CI), P=0.05.

Read-outs that look alike come from different tables or passages of the source. Numbered stars: 1 amine (or outer) side, 2 acyl side, 3 side chain; on linkers, the order of the positions; unused ones are H or OH. Bridge positions count the residues as written; N and C are the ends. Square brackets hold non-standard residues; d marks the D form. Peptide text beside a SMILES is read from it. I, II: the chains in the order shown. Actinocin(9to1) = Cc1c2oc3c(C)ccc(C(=O)[*:1])c3nc-2c(C(=O)[*:2])c(N)c1=O; NMeV = CN[C@H](C(=O)O)C(C)C; Sar = CNCC(=O)O

Experimental findings from PMC8653953 (Cancer chemotherapy and pharmacology, 2021) are described below.

One may read the half-life as the time in which the quantity being followed falls by half. A lower half-life goes with fast loss. By AUC is commonly meant concentration integrated over time. Low readings indicate less exposure, high ones more exposure.

As for `CC[C@]1(O)C[C@H]2CN(CCc3c([nH]c4ccccc34)[C@@](C(=O)OC)(c3cc4c(cc3OC)N(C=O)[C@H]3[C@@](O)(C(=O)OC)[C@H](OC(C)=O)[C@]5(CC)C=CCN6CC[C@]43[C@@H]65)C2)C1` [Vincristine], in data set [1] (all ages, n=132 patients, median, CV 67%), the Clearance amounted to 17.2 L/hr/m^2. The molecule further returned a half-life in data set [1] (all ages, n=132 patients, median, CV 73%) of 14.6 h. Moreover, the AUC in data set [1] (all ages, n=132 patients, median, CV 98%) stood at 78 ng·h/mL. The “clearance, ratio between two sampling episodes” value in data set [1] (patients (n = 17) with two episodes of sampling, ratio (95% CI), P=0.04) was 1.54 (1.03,2.31). Further, in data set [1] (setting [4]), the “CL/BSA, ratio between two sampling episodes” value was 1.50 (0.99–2.25) and the “Vz/BSA, ratio between two sampling episodes” value was 1.56 (0.99–2.46). For the same molecule, in the data set on patients <17 years old [2], the “patients with grade 3 peripheral motor neuropathy” value is listed as “four” and the “patients with grade 3 peripheral sensory neuropathy” value is listed as “four”.

Take `Cc1c2oc3c(C)ccc(C(=O)N[C@@H]4C(=O)N[C@H](C(C)C)C(=O)N5CCC[C@H]5C(=O)N(C)CC(=O)N(C)[C@@H](C(C)C)C(=O)O[C@@H]4C)c3nc-2c(C(=O)N[C@@H]2C(=O)N[C@H](C(C)C)C(=O)N3CCC[C@H]3C(=O)N(C)CC(=O)N(C)[C@@H](C(C)C)C(=O)O[C@@H]2C)c(N)c1=O` [Actinomycin-D] (I: T[dV]P[Sar][NMeV] / II: T[dV]P[Sar][NMeV]; ester I:1-I:C, II:1-II:C; linker I:N-II:N via Actinocin(9to1)): the half-life in data set [1] (all ages, n=52 patients, median, CV 60%) was found to be 25 h. This molecule yielded a Clearance in data set [1] (all ages, n=52 patients, median, CV 90%) of 4.6 L/hr/m^2. Besides, the “median AUC of the youngest group, lower than the oldest groups” value in data set [1] (children <1 year vs oldest groups, consistent with the difference in dose) is reported as “approximately 50%”. The sinusoidal obstructive syndrome entry in the data set with patients <17 years old [3] is listed as “No participant experienced sinusoidal obstructive syndrome”.
